Compound activity (PubChem)
MBD2 inh = inhibitors of MBD2 binding to methylated DNA, primary screen, biochemical, TR-FRET, DNA-binding domain, human; inhibition, % at 4.4 µM; Methyl-CpG-binding domain protein 2 (Homo sapiens), Q9UBB5; AID 686964, 2013; actives 0.31% (n = 370,000); MBD2 binding to methylated oligonucleotide; in the data active means inhibition above about 13%
UHRF1 binding = UHRF1 methylated DNA binding inhibitors, primary screen, counter-screen for MBD2 inhibitor project, biochemical, TR-FRET, human UHRF1, single concentration; E3 ubiquitin-protein ligase UHRF1 (Homo sapiens), Q96T88; UHRF1 binding to methylated oligo; AID 687016, 2013; actives 0.75% (n = 370,000); inhibition, % at 4.4 µM; in the data active means inhibition above about 21%;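 further: UHRF1 SRA domain binding a hemimethylated CpG hairpin DNA probe; 0% = median of test compound wells and 100% = reference inhibitor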
NSD2 HMT inh = NSD2 histone methyltransferase inhibitors, primary screen, biochemical, AlphaScreen, single concentration, set 2; NSD2 peptide methylation, 120 min; Histone-lysine N-methyltransferase NSD2 (Homo sapiens), O96028; actives 0.54% (n = 310,000); inhibition, % at 12.5 µM; in the data active means inhibition above about 50%
CASP6 VEID inh = human caspase-6 inhibitors, primary screen, biochemical, VEID-R110 fluorescence, single point, set 2; AID 686996, 2013; actives 0.53% (n = 350,000); inhibition, % at 12.5 µM; purified caspase-6, Z-VEID-R110 cleavage fluorescence;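 active means mean inhibition across replicates at least about 35%, with every replicate also reaching that limit, limit read from the data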;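 further: 0% = median of neutral control wells and 100% = no fluorescence left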
Target sequence (P55212 24-179 limits assumed): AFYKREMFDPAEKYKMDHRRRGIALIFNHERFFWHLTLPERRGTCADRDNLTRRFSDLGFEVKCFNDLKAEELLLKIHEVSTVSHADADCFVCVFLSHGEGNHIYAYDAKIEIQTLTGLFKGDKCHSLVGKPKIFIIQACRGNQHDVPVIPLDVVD
Target sequence (P55212 194-293 limits assumed): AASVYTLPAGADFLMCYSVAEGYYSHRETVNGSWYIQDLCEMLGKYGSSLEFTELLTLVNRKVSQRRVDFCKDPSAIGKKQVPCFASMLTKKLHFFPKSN
LEDGF integ inh = blockers of LEDGF/p75-dependent integrase strand transfer – biochemical, TR-FRET, high throughput, primary screen | TR-FRET IN-LEDGF/p75 DNA integration, Eu/Cy5 | HIV-1 integrase (with human LEDGF/p75) | actives 0.64% (n = 370,000) | inhibition, % at 3.7 µM;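 active means inhibition above the screen-wide mean plus 3 SD, cut at about 13% in these data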;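 further: signal is the Cy5 over europium emission ratio at 671 and 618 nm; 0% = plate median of compound wells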
TDP2 inh = human TDP2 enzyme inhibitors, primary screen, biochemical, epi absorbance, recombinant enzyme | Tyrosyl-DNA phosphodiesterase 2 (Homo sapiens), O95551 | inhibition, % at 12.8 µM | actives 0.34% (n = 370,000) | AID 720702, 2013 | T5PNP hydrolysis, p-nitrophenol absorbance 415 nm;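 active means inhibition above the mean of all tested compounds plus 3 SD, set per campaign, cut at about 25% in these data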;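 further: 0% = DMSO with enzyme and 100% = buffer with substrate but no TDP2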
Target sequence (O95551 whole entry, looked up): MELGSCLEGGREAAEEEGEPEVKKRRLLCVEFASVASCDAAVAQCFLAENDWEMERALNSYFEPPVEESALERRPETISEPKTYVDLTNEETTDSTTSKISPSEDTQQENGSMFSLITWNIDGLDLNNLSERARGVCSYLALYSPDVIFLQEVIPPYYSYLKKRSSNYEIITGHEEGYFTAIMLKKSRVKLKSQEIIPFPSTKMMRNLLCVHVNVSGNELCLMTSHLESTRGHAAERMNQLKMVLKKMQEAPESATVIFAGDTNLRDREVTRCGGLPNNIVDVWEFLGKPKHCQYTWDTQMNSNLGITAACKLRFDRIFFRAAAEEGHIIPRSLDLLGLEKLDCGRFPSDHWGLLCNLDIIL
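Assay system: Recombinant human TDP2 | Quantity: 120 nM TDP2 per well | Incubation: 2 h at 37 °C | Signal: Epi absorbance | Evaluation: Percent inhibition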
Numbers without * were called inactive; · = no result given. This is a sample that favours compounds with a hit; in the whole collection about 1.8% have one here.

SMILES | MBD2 inh | UHRF1 binding | NSD2 HMT inh | CASP6 VEID inh | LEDGF integ inh | TDP2 inh
O=C(C[C@H]1C=C[C@@H](NC(=O)c2ccccc2)[C@@H](CO)O1)NCc1ccc(Oc2ccccc2)cc1 | · | · | · | -0.4 | · | ·
C[C@@H]1CN([C@H](C)CO)S(=O)(=O)c2ccc(C#Cc3cccnc3)cc2O[C@H]1CN(C)C(=O)Nc1ccc2c(c1)OCO2 | · | · | · | -3.0 | · | ·
O=C1c2ccccc2C(=O)C1(CO)c1ccccc1 | -10.6 | -1.5 | 2.9 | 38.4* | -1.8 | 9.7
CC1CCCCN1CCNC(=O)Cn1nc(-c2ccccc2)ccc1=O (stereo not drawn) | -1.0 | -3.3 | · | -5.1 | -1.0 | -7.0
O=C(NCc1ccco1)c1ccc(S(=O)(=O)N2CCCCC2)cc1 | -1.7 | 0.3 | 0.9 | -3.9 | -2.7 | 5.4
COc1ccc(NC(=O)N[C@@H]2CC[C@H](CC(=O)NC3CCCCC3)O[C@H]2CO)cc1 | · | · | · | -1.2 | · | ·
O=S(=O)(Nc1cc(Sc2cccc3cccnc23)c(O)c2ccccc12)c1ccc(F)cc1 | -37.2 | -15.4 | 14.0 | 0.0 | 24.1* | 24.4
CC(C)CCC(CCNCc1ccccn1)c1ccc(Cl)cc1 (stereo not drawn) | 0.6 | 2.3 | 4.4 | 10.3 | 15.3* | -1.5
COc1ccccc1CN1CCCC(N2CCN(c3ccccc3OC)CC2)C1 (stereo not drawn) | -0.5 | 1.2 | 1.3 | -1.0 | -0.5 | 15.0
CCC(=O)Nc1ccc2c(c1)OC[C@@H](C)N(Cc1ccccn1)C[C@H](C)[C@H](OC)CN(C)C2=O | · | · | · | -4.1 | · | ·
S=C(Nc1ccccc1Cl)N1CCCC(c2ccccc2)=N1 | -1.7 | -0.3 | -2.0 | -1.8 | 4.4 | -2.7
COc1ccc(Br)cc1/C=C(\C(=O)O)c1ccc(S(=O)(=O)N2CCCCC2)s1 | -3.2 | 0.0 | 8.5 | 36.9* | 2.6 | 1.9
Cc1cccc(OCC(=O)N/N=C/c2sc(=O)n(Cc3cccc(C(=O)O)c3)c2Cl)c1 | -5.8 | -0.3 | -0.8 | -0.1 | 1.3 | 8.2
Cc1ccc(S(=O)(=O)/N=C2/NC(=O)/C(=C/c3cccnc3)S2)cc1 | -1.1 | -1.2 | 4.4 | · | 0.1 | 5.2
CCc1ccc(N=C2NC(=O)/C(=C/c3cc(Br)c(OCC(=O)O)c(OC)c3)S2)cc1 | 9.3 | 5.2 | 10.6 | 63.8* | 0.0 | -6.9
COCCN(C(=O)COC(=O)/C=C/c1ccc(C)o1)c1c(N)n(Cc2ccccc2)c(=O)[nH]c1=O | 0.2 | -1.4 | -2.3 | 3.8 | -1.2 | 4.1
C[C@@H]1CN([C@@H](C)CO)C(=O)c2cc(NC(=O)Cn3cnnn3)ccc2O[C@@H]1CN(C)S(=O)(=O)c1ccccc1 | · | · | · | -1.7 | · | ·
O=C(c1ccccc1)c1ccc(N2CCOCC2)cc1 | -5.4 | 1.8 | 1.1 | -32.1 | 5.3 | -2.0
Cc1c(C)n(Cc2ccccc2)c2ccc(C(=O)NCCN3CCOCC3)cc12 | -0.1 | -1.9 | 9.5 | -7.2 | -4.5 | -4.1
Cc1ccc(S(=O)(=O)Nc2ccc3c(c2)CC(=O)N([C@@H](C)CO)C[C@@H](C)[C@H](CN(C)Cc2ccc4c(c2)OCO4)O3)cc1 | · | · | · | -0.5 | · | ·
O=C(O)c1ccc(NC(=O)c2ccc(COc3ccccc3)o2)cc1 | 0.8 | 25.8* | -6.3 | 2.1 | -0.2 | -3.9
COc1ccc(CNC(=O)C2CCN(S(=O)(=O)c3ccc4nc5c(c(C(=O)O)c4c3)CC(C)CC5)CC2)cc1 (stereo not drawn) | 1.4 | 1.8 | 18.4 | 35.7* | 3.0 | -15.4
CO[C@@H]1CN(C)C(=O)c2cc(NC(C)=O)ccc2OC[C@@H](C)N(Cc2ccccc2F)C[C@@H]1C | · | · | · | -0.1 | · | ·
Cc1ccc(S(=O)(=O)/N=C2/C=C(C3C(=O)CC(C)(C)CC3=O)C(=O)c3ccccc32)cc1 | -13.1 | 4.1 | · | · | 39.7* | 51.1*
Cc1ccccc1N1CCN(C2CCCN(C(=O)c3csc(C(C)C)n3)C2)CC1 (stereo not drawn) | 0.5 | 1.2 | 4.1 | 1.9 | 15.0* | -1.9
SMILES | MBD2 inh | UHRF1 binding | NSD2 HMT inh | CASP6 VEID inh | LEDGF integ inh | TDP2 inh
COc1cccc2c1C(=O)c1c(O)c3c(c(O)c1C2=O)CC(O)(C(C)=O)CC3OC1CC(O)C(O)C(C)O1 (stereo not drawn) | 77.6* | 81.0* | · | -56.4 | -2.9 | 7.8
Cc1cnc(NC(=O)Cc2ccc(S(=O)(=O)N3CCOCC3)s2)s1 | 3.9 | 3.5 | 1.5 | 0.7 | -2.4 | -6.8
CCOC(=O)CSc1nc2sc(C)c(C)c2c(=O)n1C | 2.3 | 1.2 | -0.7 | · | 0.2 | 0.3
N#C[C@@H]1[C@H](c2ccc(C3=CCCC3)cc2)[C@@H](CO)N1C(=O)NC1CCCCC1 | · | · | · | 3.0 | · | ·
CCCn1c(CNC(=O)c2ccccc2)nc2ccccc21 | -3.7 | -3.4 | -4.5 | · | -1.8 | -0.7
CC(C)NC(=O)Nc1ccc2c(c1)CC(=O)N([C@@H](C)CO)C[C@@H](C)[C@H](CN(C)Cc1ccc(-c3ccccc3)cc1)O2 | · | · | · | -1.2 | · | ·
CCNC(=O)NC(=O)C(C)OC(=O)C(C)(C)Oc1ccc(Cl)cc1 (stereo not drawn) | 6.6 | 25.9* | -0.8 | 1.0 | -1.7 | 13.1
COc1cc(/C=N/NC(=O)c2cc(C3CC3)[nH]n2)ccc1O | -2.2 | 3.1 | 13.5 | 0.8 | -2.3 | -9.9
Cc1cccc(NC(=O)CCS(=O)(=O)c2cccc3nonc23)c1C | 11.2 | 26.7* | -4.0 | 2.3 | -1.3 | -0.2
c1ccc(-c2cc(NCCN3CCCCC3)c3ccccc3n2)cc1 | 12.7 | 21.3* | 6.8 | · | -1.7 | 0.3
C[C@@H]1CN([C@H](C)CO)C(=O)c2cccc(NC(=O)C3CCOCC3)c2O[C@H]1CN(C)Cc1ccccc1 | · | · | · | 0.5 | · | ·
O=C(CN1C(=O)S/C(=C\c2ccc(-c3cc(C(=O)O)ccc3Cl)o2)C1=O)Nc1ccc2c(c1)OCO2 | 5.7 | 16.6 | · | 1.4 | 18.4* | -16.8
Cc1nc(C)c(CCNC(=O)c2ccccc2Br)s1 | -1.3 | 21.2* | -1.7 | · | 1.0 | -5.0
CCO[C@@H]1OC(C(=O)O)=C[C@H](c2ccc(C(F)(F)F)cc2)[C@H]1CCCO | -3.7 | 77.0* | · | 4.4 | 2.4 | 0.4
CCN1CCN(c2c(Cl)cccc2NC(=O)c2ccco2)CC1 | 11.2 | 23.2* | 4.8 | · | 4.8 | -0.7
CCCCOc1ccc(C(=O)N/C(=C\c2cccc([N+](=O)[O-])c2)C(=O)OCCC)cc1 | -4.0 | 4.2 | -1.3 | · | -4.2 | 6.4
CSCCC(NS(=O)(=O)c1ccccc1F)C(=O)NCC(C)(C)N1CCOCC1 (stereo not drawn) | 1.5 | 2.3 | -2.3 | 54.4* | -2.7 | 6.3
COc1cc([N+](=O)[O-])cc(/C=C2/SC(=S)N(Cc3ccccc3)C2=O)c1O | -0.5 | -4.2 | 5.7 | · | 1.8 | 14.1
O=C(O)Cc1ccc(C(=O)c2ccccc2)s1 | -0.7 | -0.1 | 2.4 | · | -0.1 | 3.5
